Assays:
[1] = test system: MC-38; experiment: Selectivity was evaluated against Murine tumor ZC38 colon adenocarcinoma cell lines- ZL1210 lymphocytic leukemia cell lines at a concentration of 0.24 ug/mL; type: functional, cell-based; conditions: Mus musculus
How it was run: (§1)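 Disk diffusion soft agar colony formation assay; sample applied to disk (15 μL); cytotoxicity read as zone units. Differential = zone difference between a solid tumor line (murine Colon38; human colon H116, lung H125) and leukemia (murine L1210, human CEM) or normal bone marrow CFU-GM (murine/human). Solid tumor selective if differential exceeds 250 units.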

[2] = test system: MC-38; experiment: Selectivity was evaluated against murine tumor ZC38 colon adenocarcinoma cell lines- ZCFU-GM normal bone marrow cell lines at a concentration of 0.24 ug/mL; type: functional, cell-based; conditions: Mus musculus; how it was run: as §1
[3] = test system: A549; experiment: In vitro antitumor activity against NSCL A549/ATCC tumor cell lines; type: functional, cell-based, Homo sapiens
[4] = test system: A498; experiment: In vitro antitumor activity against renal A498 tumor cell lines; type: functional, cell-based, Homo sapiens
[5] = species: Homo sapiens; experiment: Concentration giving 500 zone units against H116 colon tumor cell lines; type: functional
How it was run: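 Disk diffusion soft agar colony formation assay on human H116 colon tumor cells. Each sample was applied to a disk as 15 µL, and activity was read as zone units. The value is the sample concentration that gave 500 zone units.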

[6] = test system: MDA-N; experiment: In vitro antitumor activity against breast MDA-N tumor cell lines; type: functional, cell-based, Homo sapiens
[7] = test system: NCI-H522; experiment: In vitro antitumor activity against NSCL NCI-H522 tumor cell lines; type: functional, cell-based, Homo sapiens
[8] = test system: HCT-116; experiment: In vitro antitumor activity against colon HCT116 tumor cell lines; type: functional, cell-based, Homo sapiens
[9] = test system: CCRF-CEM; experiment: In vitro antitumor activity against leukemia CCRF-CEM tumor cell lines; type: functional, cell-based, Homo sapiens
[10] = test system: MDA-MB-435; experiment: In vitro antitumor activity against breast MDA-MB-435 tumor cell lines; type: functional, cell-based, Homo sapiens
[11] = species: Homo sapiens; experiment: (§2) Activity relative to compound 3 (set to 1.0) was evaluated against H116 colon tumor cell lines; type: functional
How it was run: (§3)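 Disk diffusion soft agar colony formation assay on human H116 colon tumor cells, with 15 µL of sample applied to a disk and zone units read. Relative activity = (dilution required for 500 zone units × 100)/(mg/mL), normalised to a reference compound set at 1.0.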

[12] = test system: NCI-H226; experiment: In vitro antitumor activity against NSCL NCI-H226 tumor cell lines; type: functional, cell-based, Homo sapiens
[13] = test system: HL-60; experiment: In vitro antitumor activity against leukemia HL-60(TB) tumor cell lines; type: functional, cell-based, Homo sapiens
[14] = test system: M14; experiment: In vitro antitumor activity against melanoma M14 tumor cell lines; type: functional, cell-based, Homo sapiens
[15] = test system: colon; experiment: Selectivity was evaluated against human ZH116 colon cell lines-CEM lymphocytic leukemia cell lines at a concentration of 0.24 ug/mL; type: functional, cell-based; how it was run: as §1
[16] = test system: COLO 205; experiment: In vitro antitumor activity against colon COLO 205 tumor cell lines; type: functional, cell-based, Homo sapiens
[17] = test system: MCF7; experiment: In vitro antitumor activity against breast MCF-7 tumor cell lines; type: functional, cell-based, Homo sapiens
[18] = test system: NCI-H125; experiment: Selectivity was evaluated against human ZH125 lung non small cell carcinoma cell lines-CEM lymphocytic leukemia cell lines at a concentration of 0.24 ug/mL; type: functional, cell-based; how it was run: as §1
[19] = test system: MOLT-4; experiment: In vitro antitumor activity against leukemia MOLT-4 tumor cell lines; type: functional, cell-based, Homo sapiens
[20] = test system: L1210; experiment: Selectivity was evaluated murine tumor against ZL1210 lymphocytic leukemia cell lines- ZCFU-GM normal bone marrow cell lines at a concentration of 0.24 ug/mL; type: functional, cell-based; conditions: Mus musculus; how it was run: as §1
[21] = test system: UACC-62; experiment: In vitro antitumor activity against melanoma UACC-62 tumor cell lines; type: functional, cell-based, Homo sapiens
[22] = test system: 786-0; experiment: In vitro antitumor activity against renal 786-0 tumor cell lines; type: functional, cell-based, Homo sapiens
[23] = test system: SK-MEL-2; experiment: In vitro antitumor activity against melanoma SK-MEL-2 tumor cell lines; type: functional, cell-based, Homo sapiens
[24] = test system: HCT-15; experiment: In vitro antitumor activity against colon HCT-15 tumor cell lines; type: functional, cell-based, Homo sapiens
[25] = test system: RXF 393; experiment: In vitro antitumor activity against renal RXF 393 tumor cell lines; type: functional, cell-based, Homo sapiens
[26] = Selectivity was evaluated against human ZH116 colon cell lines-CEM lymphocytic leukemia cell lines at a concentration of 550 ug/mL; type: functional
How it was run: (§4)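 Disk diffusion soft agar colony formation assay with zone units read for murine L1210, C38 and CFU-GM (bone marrow) cells and for human H116, H125 and CEM cells. Selectivity is the zone-unit difference between the paired cell lines. A solid tumor minus leukemia or normal difference above 250 units counts as solid tumor selective.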

[27] = test system: MC-38; experiment: Selectivity was evaluated against murine tumor ZC38 colon adenocarcinoma cell lines- ZCFU-GM normal bone marrow cell lines at a concentration of 550 ug/mL; type: functional, Mus musculus; how it was run: as §4
[28] = test system: MC-38; experiment: Selectivity was evaluated against Murine tumor ZC38 colon adenocarcinoma cell lines- ZL1210 lymphocytic leukemia cell lines at a concentration of 550 ug/mL; type: functional, Mus musculus; how it was run: as §4
[29] = as §2; type: functional, Homo sapiens; how it was run: as §3
[30] = test system: NCI-H125; experiment: Selectivity was evaluated against human ZH125 lung non small cell carcinoma cell lines-CEM lymphocytic leukemia cell lines at a concentration of 550 ug/mL; type: functional; how it was run: as §4
[31] = test system: L1210; experiment: Selectivity was evaluated murine tumor against ZL1210 lymphocytic leukemia cell lines- ZCFU-GM normal bone marrow cell lines at a concentration of 550 ug/mL; type: functional, Mus musculus; how it was run: as §4

CC(=O)OC[C@]12CCC(C)=C[C@H]1O[C@@H]1[C@H](O)[C@@H](OC(C)=O)[C@@]2(C)[C@]12CO2 [ANGUIDIN]
< 0.001 µM: IC50 ([3]; a549) | IC50 ([4]; a498) | IC50 ([6]; mda-n) | IC50 ([7]; nci-h522) | IC50 ([8]; hct-116) | IC50 ([9]; ccrf-cem) | IC50 ([10]; mda-mb-435) | IC50 ([12]; nci-h226) | IC50 ([13]; hl-60) | IC50 ([14]; m14) | IC50 ([16]; colo 205) | IC50 ([17]; mcf7) | IC50 ([19]; molt-4) | IC50 ([21]; uacc-62) | IC50 [22] | IC50 ([23]; sk-mel-2) | IC50 ([24]; hct-15) | IC50 ([25]; rxf 393)
0.24 µg/mL: Concentration [5]
423: Relative activity [11]
-150 zone unit: Selectivity [1]
0 zone unit: Selectivity [2] | Selectivity [18]
-100 zone unit: Selectivity [15]
150 zone unit: Selectivity [20]

C/C1=C\C(=O)OC[C@]23CC[C@](C)(O)[C@H]4C[C@@]5(O)[C@H](O[C@H]42)[C@H](O)[C@@H](OC(=O)/C=C\C=C\[C@@H]2O[C@H](C1)O[C@H]2C)[C@]35C [Miophytocen C]
550 µg/mL: Concentration [5]
1: Relative activity [29]
300 zone unit: Selectivity [31]
> 10 µM: IC50 ([3]; Homo sapiens, A549) | IC50 ([4]; Homo sapiens, A498) | IC50 ([6]; Homo sapiens, MDA-N) | IC50 ([7]; Homo sapiens, NCI-H522) | IC50 ([8]; Homo sapiens, HCT-116) | IC50 ([9]; Homo sapiens, CCRF-CEM) | IC50 ([10]; Homo sapiens, MDA-MB-435) | IC50 ([12]; Homo sapiens, NCI-H226) | IC50 ([13]; Homo sapiens, HL-60) | IC50 ([14]; Homo sapiens, M14) | IC50 ([16]; Homo sapiens, COLO 205) | IC50 ([17]; Homo sapiens, MCF7) | IC50 ([19]; Homo sapiens, MOLT-4) | IC50 ([21]; Homo sapiens, UACC-62) | IC50 ([22]; Homo sapiens) | IC50 ([23]; Homo sapiens, SK-MEL-2) | IC50 ([24]; Homo sapiens, HCT-15) | IC50 ([25]; Homo sapiens, RXF 393)
-50 zone unit: Selectivity [26] | Selectivity [27] | Selectivity [30]
-350 zone unit: Selectivity [28]

— ChEMBL document CHEMBL1145117, “Structures and cytotoxic properties of trichoverroids and their macrolide analogues produced by saltwater culture of Myrothecium verrucaria” (J Med Chem, 2003)
